Test results as given in ChEMBL document CHEMBL1127424, “7-azetidinylquinolones as antibacterial agents. 2. Synthesis and biological activity of 7-(2,3-disubstituted-1-azetidinyl)-4-oxoquinoline- and -1,8-naphthyridine-3-carboxylic acids. Properties and structure-activity relationships of quinolones with an azetidine moiety” (J Med Chem, 1994).
In brackets after ≈: the same amount, converted by molar mass.

Legend:
Staphylococcus aureus = assay: In vitro minimum inhibitory concentration for Staphylococcus aureus ATCC 25178; format: functional
How it was run: (§1)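 Serial 2-fold agar dilution in Mueller Hinton medium, run alongside a reference quinolone. Inoculum adjusted to 10⁸ cfu/mL; compound range 0.007–16 μg/mL.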

Bacillus cereus = assay: In vitro minimum inhibitory concentration for Bacillus cereus ATCC 11778; format: functional; how it was run: as §1
Mus musculus [1] = assay: Evaluation of efficacy on systemic infections Escherichia coli HM-42, after oral administration in mice; format: functional
How it was run: (§2)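 Single oral dose given immediately after infection, one of four doses per group, chosen from in vitro activity. Survival scored after one week. ED50 (total mg/kg protecting 50%) interpolated from survival rates.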

Morganella morganii = assay: In vitro minimum inhibitory concentration for Morganella morganii ATCC 8019; format: functional; how it was run: as §1
Pseudomonas aeruginosa = assay: In vitro minimum inhibitory concentration for Pseudomonas aeruginosa ATCC 10145; format: functional; how it was run: as §1
Mus musculus [2] = assay: Evaluation of efficacy on systemic infections Staphylococcus aureus HS-93, after oral administration in mice; format: functional; how it was run: as §2
Bacillus subtilis = assay: In vitro minimum inhibitory concentration for Bacillus subtilis ATCC 6633; format: functional; how it was run: as §1
Enterobacter cloacae = assay: In vitro minimum inhibitory concentration for Enterobacter cloacae ATCC 23355; format: functional
Escherichia coli = assay: In vitro minimum inhibitory concentration for Escherichia coli ATCC 10799; format: functional; how it was run: as §1
Mus musculus [3] = assay: Evaluation of efficacy on systemic infections Pseudomonas aeruginosa HS-116, after oral administration in mice; format: functional; how it was run: as §2
[4] = HPLC capacity factor (k'); format: ADME
How it was run: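 Ion-pair reversed-phase HPLC on ODS-2 (10 μm) at 45 °C. Mobile phase: 10 mM sodium heptanesulfonate plus 50 mM KH2PO4 (pH 3.5)–methanol 45:55, 1 mL/min. Samples at 100 μg/mL in DMF, injected in duplicate, UV 280 nm. k' = (tR − t0)/t0.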

Proteus vulgaris = assay: In vitro minimum inhibitory concentration for Proteus vulgaris ATCC 8427; format: functional; how it was run: as §1
[5] = AUC (0-4 hr) ug/ml/h; format: ADME, cell-free; design: time < 4 hr; concentration or dose not given beside the values; conditions: plasma
How it was run: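 Mice dosed once orally at 50 mg/kg; blood taken from groups of six mice at 0.5, 1, 2 and 4 h. Serum drug assayed by disk agar diffusion bioassay (Bacillus subtilis ATCC 6633 on Seed Agar, 37 °C, 18 h), giving total activity.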

Klebsiella pneumoniae = assay: In vitro minimum inhibitory concentration to inhibit Klebsiella pneumoniae ATCC 10031; format: functional; how it was run: as §1
[6] = test system: Staphylococcus epidermidis; assay: In vitro minimum inhibitory concentration for Staphylococcus epidermidis ATCC 155-1; format: functional; how it was run: as §1
Enterococcus faecalis = assay: In vitro minimum inhibitory concentration for Streptococcus faecalis ATCC 10541; format: functional; how it was run: as §1
[7] = Solubility (buffer pH 7.4); format: physicochemical; conditions: read-out: S
How it was run: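 Excess solid shaken in 0.05 M phosphate buffer pH 7.4 for 24 h at 25 °C. Suspension filtered through 0.22 μm, discarding the first portion. Filtrate diluted in 0.1 N HCl or 0.1 N NaOH and read by UV at the compound's absorbance maximum.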

[8] = Measured ionization constant (pKa); format: physicochemical; conditions: read-out: pKa1
How it was run: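 Spectrophotometric titration at 20 ± 1 °C, 0.1 M ionic strength, pH varied with H2SO4 or NaOH made up in the compound stock. Absorbance followed at compound-specific wavelengths chosen from 200–400 nm scans. pKa1 and pKa2 taken as the inflection points of the two-step absorbance vs pH curve.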

MIC (Staphylococcus aureus) [µg/mL]	MIC (Bacillus cereus) [µg/mL]	MIC (Morganella morganii) [µg/mL]	MIC (Pseudomonas aeruginosa) [µg/mL]	MIC (Bacillus subtilis) [µg/mL]	MIC (Enterobacter cloacae) [µg/mL]	MIC (Escherichia coli) [µg/mL]	Log k' [4]	MIC (Proteus vulgaris) [µg/mL]	AUC [5] [ng·h/mL]	MIC (Klebsiella pneumoniae) [µg/mL]	MIC [6] [µg/mL]	MIC (Enterococcus faecalis) [µg/mL]	solubility [7] [µg/mL]	pKa [8]	SMILES	ED50 (Mus musculus [1]) [mg/kg]	ED50 (Mus musculus [2]) [mg/kg]	ED50 (Mus musculus [3]) [mg/kg]
0.5 (≈ 1.34 µM)	1 (≈ 2.68 µM)	0.5 (≈ 1.34 µM)	4 (≈ 10.7 µM)	0.06 (≈ 0.161 µM)	0.12 (≈ 0.321 µM)	0.12 (≈ 0.321 µM)	-0.0042	1 (≈ 2.68 µM)	3200	0.06 (≈ 0.161 µM)	0.5 (≈ 1.34 µM)	4 (≈ 10.7 µM)			CCNC[C@H]1CN(c2cc3c(cc2F)c(=O)c(C(=O)O)cn3C2CC2)[C@@H]1C	28.4	60.5	265
0.12 (≈ 0.362 µM)	0.06 (≈ 0.181 µM)	0.03 (≈ 0.0905 µM)	0.5 (≈ 1.51 µM)	0.03 (≈ 0.0905 µM)	0.03 (≈ 0.0905 µM)	0.06 (≈ 0.181 µM)	0.0457	0.06 (≈ 0.181 µM)	3700	0.03 (≈ 0.0905 µM)	0.06 (≈ 0.181 µM)	0.5 (≈ 1.51 µM)	6.1 (≈ 18.4 µM)		C[C@H]1[C@@H](N)CN1c1cc2c(cc1F)c(=O)c(C(=O)O)cn2C1CC1	20	36.7	277
0.12 (≈ 0.362 µM)	0.06 (≈ 0.181 µM)	0.03 (≈ 0.0905 µM)	0.25 (≈ 0.754 µM)	0.03 (≈ 0.0905 µM)	0.03 (≈ 0.0905 µM)	0.03 (≈ 0.0905 µM)	-0.0132	0.06 (≈ 0.181 µM)	9200	0.03 (≈ 0.0905 µM)	0.12 (≈ 0.362 µM)	0.25 (≈ 0.754 µM)	9.9 (≈ 29.9 µM)	6.46	C[C@H]1[C@H](N)CN1c1cc2c(cc1F)c(=O)c(C(=O)O)cn2C1CC1	3.5	22.3	108
0.25 (≈ 0.724 µM)	1 (≈ 2.9 µM)	1 (≈ 2.9 µM)	2 (≈ 5.79 µM)	0.06 (≈ 0.174 µM)	0.12 (≈ 0.347 µM)	0.12 (≈ 0.347 µM)	-0.0607	1 (≈ 2.9 µM)	0	0.06 (≈ 0.174 µM)	0.25 (≈ 0.724 µM)	1 (≈ 2.9 µM)			C[C@@H]1[C@@H](CN)CN1c1cc2c(cc1F)c(=O)c(C(=O)O)cn2C1CC1	60.5	95	355
0.25 (≈ 0.62 µM)	0.25 (≈ 0.62 µM)	0.25 (≈ 0.62 µM)	2 (≈ 4.96 µM)	0.12 (≈ 0.298 µM)	0.12 (≈ 0.298 µM)	0.12 (≈ 0.298 µM)	0.1875	0.5 (≈ 1.24 µM)	31400	0.12 (≈ 0.298 µM)	0.12 (≈ 0.298 µM)	2 (≈ 4.96 µM)	11.2 (≈ 27.8 µM)		C[C@H]1[C@H](N)CN1c1c(F)cc2c(=O)c(C(=O)O)cn(-c3ccc(F)cc3)c2c1F	2.5	5.7	54.6
0.012 (≈ 0.0344 µM)	0.12 (≈ 0.344 µM)	0.012 (≈ 0.0344 µM)	1 (≈ 2.86 µM)	0.06 (≈ 0.172 µM)	0.06 (≈ 0.172 µM)	0.12 (≈ 0.344 µM)	0.0813	0.25 (≈ 0.716 µM)	9000	0.12 (≈ 0.344 µM)	0.12 (≈ 0.344 µM)	1 (≈ 2.86 µM)	23.6 (≈ 67.6 µM)		C[C@H]1[C@@H](N)CN1c1c(F)cc2c(=O)c(C(=O)O)cn(C3CC3)c2c1F	6.2	18.6	123
0.12 (≈ 0.298 µM)	0.25 (≈ 0.62 µM)	0.25 (≈ 0.62 µM)	2 (≈ 4.96 µM)	0.03 (≈ 0.0744 µM)	0.12 (≈ 0.298 µM)	0.12 (≈ 0.298 µM)	0.1875	0.5 (≈ 1.24 µM)	30200	0.015 (≈ 0.0372 µM)	0.12 (≈ 0.298 µM)	1 (≈ 2.48 µM)	31 (≈ 76.9 µM)		C[C@H]1[C@H](N)CN1c1cc2c(cc1F)c(=O)c(C(=O)O)cn2-c1ccc(F)cc1F [CETEFLOXACIN]	6	8.1	77.9
0.25 (≈ 0.639 µM)	0.25 (≈ 0.639 µM)	0.5 (≈ 1.28 µM)	4 (≈ 10.2 µM)	0.12 (≈ 0.307 µM)	1 (≈ 2.55 µM)	0.25 (≈ 0.639 µM)	0.025	0.5 (≈ 1.28 µM)	11800	0.06 (≈ 0.153 µM)	0.25 (≈ 0.639 µM)	2 (≈ 5.11 µM)			CCNC[C@H]1CN(c2c(F)cc3c(=O)c(C(=O)O)cn(C4CC4)c3c2F)[C@@H]1C	4.7	37.5	61
0.12 (≈ 0.274 µM)	0.03 (≈ 0.0685 µM)	0.25 (≈ 0.571 µM)	0.5 (≈ 1.14 µM)	0.03 (≈ 0.0685 µM)	0.12 (≈ 0.274 µM)	0.06 (≈ 0.137 µM)	0.3553	0.25 (≈ 0.571 µM)	32300	0.12 (≈ 0.274 µM)	0.06 (≈ 0.137 µM)	0.25 (≈ 0.571 µM)	16.5 (≈ 37.7 µM)		C[C@H]1[C@H](N)CN1c1c(F)cc2c(=O)c(C(=O)O)cn(-c3ccc(F)cc3F)c2c1Cl	3.6	4.3	86.9
